Laboratory results: ChEMBL document CHEMBL1128280, “Synthesis, topoisomerase I inhibitory activity, and in vivo evaluation of 11-azacamptothecin analogs” (J Med Chem, 1995)
≈ marks a conversion by molar mass, not a printed value.

Assays:
[1] = Aqueous solubility in pH 5 acetate buffer.; type: physicochemical
How it was run: (§1)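 Excess solid equilibrated in 0.25 mL 0.1 M sodium acetate, pH 5.0, 25 °C, 24 h; filtered (0.22 μm); lactone and carboxylate forms separated by reverse-phase C-18 HPLC, mobile phase 40% organic/60% aqueous with 0.005 M tetrabutylammonium phosphate; quantified against calibration curves of standard peak areas.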

[2] = (§2) Concentration required to inhibit 50% growth of human colon carcinoma cell line (HT-29); type: functional, cell-based
How it was run: (§3)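 MTT microculture tetrazolium assay; cells grown in α-MEM with 15% heat-inactivated FBS, glutamine, pyruvate, insulin, nonessential amino acids, gentamycin, 37 °C, 5% CO2; adhered overnight, exposed to compound 48 h then fresh medium 48 h; 0.17 nM to 10 μM, quadruplicate; 4 h MTT, DMSO extraction; four-parameter logistic fit, usually single curve.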

Mus musculus [3] = experiment: Delay in tumor growth in mice to 500% volume of day 1 relative to control at dose 90 mg/kg.; type: functional
How it was run: (§4)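 Female nu/nu mice bearing subcutaneous flank HT-29 xenografts; single-bolus subcutaneous maximum tolerated dose first set in tumor-free mice by body weight loss, then split into three portions given over one day (N = 6); caliper volume = length × width²/2; T−C = difference in days for mean tumor volume to reach 500% of initial, treated vs controls.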

[4] = Aqueous solubility determined in pH 5 acetate buffer; type: physicochemical; how it was run: as §1
SK-OV-3 = experiment: Concentration required to inhibit 50% growth of human ovarian cancer cell line(SK-OV-3) was measured; type: functional, cell-based; how it was run: as §3
Mus musculus [5] = experiment: Delay in tumor growth in mice to 500% volume of day 1 relative to control at dose 100 mg/kg.; type: functional; how it was run: as §4
HT-29 = experiment: as §2; type: functional, cell-based; how it was run: as §3
Mus musculus [6] = experiment: Delay in tumor growth in mice to 500% volume of day 1 relative to control at dose 25 mg/kg.; type: functional; how it was run: as §4
SK-VLB = experiment: Concentration required to inhibit 50% growth of vinblastine resistant ovarian cancer cell line(SKVLB); type: functional, cell-based; settings: Homo sapiens; how it was run: as §3
Mus musculus [7] = experiment: Delay in tumor growth in mice to 500% volume of day 1 relative to control at dose 146 mg/kg; type: functional; how it was run: as §4
Mus musculus [8] = experiment: Delay in tumor growth in mice to 500% volume of day 1 relative to control at dose 120 mg/kg.; type: functional; how it was run: as §4
Mus musculus [9] = experiment: Delay in tumor growth in mice to 500% volume of day 1 relative to control at dose 200 mg/kg.; type: functional; how it was run: as §4
Mus musculus [10] = experiment: Delay in tumor growth in mice to 500% volume of day 1 relative to control at dose 54 mg/kg.; type: functional
How it was run: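 Female nu/nu mice (18-24 g) with subcutaneous HT-29 flank xenografts, N = 6. Maximum tolerated single subcutaneous bolus first set by body weight loss in tumor-free nude mice. That dose was split into three portions given over one day. Tumor volume by calipers as length × width²/2. T−C is the delay, in days, for mean tumor volume to reach 500% of initial versus untreated controls.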

Question: For CCc1c2c(nc3cnccc13)-c1cc3c(c(=O)n1C2)COC(=O)[C@]3(O)CC, which solubility [1] is on record?
Answer: 0.01 mg/mL (≈ 0.0265 mM)

Question: Which IC50 [2] does the source give for CCc1c2c(nc3cnc(C(=N)N)cc13)-c1cc3c(c(=O)n1C2)COC(=O)[C@]3(O)CC here?
Answer: 0.311 µM

Question: What about the T-C (Mus musculus [3]) of the same compound?
Answer: 6 days

Question: And the solubility [4]?
Answer: > 3 mg/mL

Question: And the IC50 (SK-OV-3)?
Answer: 0.071 µM

Question: With CCc1c2c(nc3c[n+](C)ccc13)-c1cc3c(c(=O)n1C2)COC(=O)[C@]3(O)CC.[I-] as the compound, how does the T-C (Mus musculus [5]) read?
Answer: 3.5 days

Question: And the solubility [1]?
Answer: > 2.5 mg/mL

Question: For CC[C@@]1(O)C(=O)OCc2c1cc1n(c2=O)Cc2c-1nc1cnc(C#CCN)cc1c2C, which IC50 [2] is on record?
Answer: 0.355 µM

Question: And the IC50 (SK-OV-3)?
Answer: 0.245 µM

Question: Which solubility [1] does the source give for CC[C@@]1(O)C(=O)OCc2c1cc1n(c2=O)Cc2cc3cc[n+]([O-])cc3nc2-1 here?
Answer: 0.3 mg/mL (≈ 0.821 mM)

Question: For CCOC(=O)c1cc2c(CC)c3c(nc2cn1)-c1cc2c(c(=O)n1C3)COC(=O)[C@]2(O)CC, which IC50 (HT-29) is on record?
Answer: 0.026 µM

Question: Which IC50 [2] does the source give for CCc1c2c(nc3cnc(C(=N)NO)cc13)-c1cc3c(c(=O)n1C2)COC(=O)[C@]3(O)CC here?
Answer: 0.007 µM

Question: What about the T-C (Mus musculus [6]) of the same compound?
Answer: 15 days

Question: What about the solubility [4] of the same compound?
Answer: > 3 mg/mL

Question: What about the IC50 (SK-OV-3) of the same compound?
Answer: 0.0008 µM

Question: For CCc1c2c(nc3cnc(C#N)cc13)-c1cc3c(c(=O)n1C2)COC(=O)[C@]3(O)CC, which IC50 (HT-29) is on record?
Answer: 0.017 µM

Question: For CCc1c2c(nc3cnc(CN)cc13)-c1cc3c(c(=O)n1C2)COC(=O)[C@]3(O)CC, which IC50 (SK-VLB) is on record?
Answer: 0.444 µM

Question: What about the IC50 (SK-OV-3) of the same compound?
Answer: 0.032 µM

Question: With CC[C@@]1(O)C(=O)OCc2c1cc1n(c2=O)Cc2c-1nc1cnc(Br)cc1c2C as the compound, how does the IC50 (HT-29) read?
Answer: 0.001 µM

Question: What about the IC50 (SK-VLB) of the same compound?
Answer: 0.0005 µM

Question: And the IC50 (SK-OV-3)?
Answer: 0.001 µM

Question: Which IC50 (HT-29) does the source give for CCc1c2c(nc3cnc(C#CCN)cc13)-c1cc3c(c(=O)n1C2)COC(=O)[C@]3(O)CC here?
Answer: 0.351 µM

Question: And the IC50 (SK-VLB)?
Answer: 0.384 µM

Question: And the T-C (Mus musculus [7])?
Answer: 1.5 days

Question: What about the solubility [4] of the same compound?
Answer: 5.7 mg/mL (≈ 13.2 mM)

Question: And the IC50 (SK-OV-3)?
Answer: 0.243 µM

Question: For CCc1c2c(nc3cnc(Br)cc13)-c1cc3c(c(=O)n1C2)COC(=O)[C@]3(O)CC, which IC50 (HT-29) is on record?
Answer: 0.007 µM

Question: With CC[C@@]1(O)C(=O)OCc2c1cc1n(c2=O)Cc2c-1nc1c[n+]([O-])c(CN)cc1c2C as the compound, how does the IC50 [2] read?
Answer: 0.731 µM

Question: And the solubility [4]?
Answer: > 3 mg/mL

Question: And the T-C (Mus musculus [8])?
Answer: 5.3 days

Question: And the IC50 (SK-OV-3)?
Answer: 0.066 µM

Question: For CC[C@@]1(O)C(=O)OCc2c1cc1n(c2=O)Cc2c-1nc1cnc(CN)cc1c2C, which IC50 (HT-29) is on record?
Answer: 0.123 µM

Question: What about the IC50 (SK-VLB) of the same compound?
Answer: 0.042 µM

Question: What about the solubility [4] of the same compound?
Answer: 7.2 mg/mL (≈ 18.3 mM)

Question: What about the IC50 (SK-OV-3) of the same compound?
Answer: 0.017 µM

Question: What about the T-C (Mus musculus [9]) of the same compound?
Answer: 3.4 days

Question: With CC[C@@]1(O)C(=O)OCc2c1cc1n(c2=O)Cc2cc3ccccc3nc2-1 [CAMPTOTHECIN] as the compound, how does the solubility [1] read?
Answer: < 0.005 mg/mL

Question: Which results are given for CC[C@@]1(O)C(=O)OCc2c1cc1n(c2=O)Cc2cc3c(CN(C)C)c(O)ccc3nc2-1.Cl [TOPOTECAN HYDROCHLORIDE]?
Answer: solubility [4]: 3.1 mg/mL; T-C (Mus musculus [10]): 10.3 days
